Results reported in paper PMC3131532 (Chemistry & biology, 2011).
pIC50: −log10 of the molar value.

Tests used:
PfSENP1 [1] = biological target: T1, PfSENP1 (Plasmodium falciparum, UniProt Q8I583); assay: PfSUMO-pro cleavage assay with recombinant PfSENP1; assay type: biochemical; conditions: gel assay; VEA-260 0–200 µM; JCP analogs 0–300 µM; NEM 10 mM
How it was run: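 Recombinant PfSENP1, His6-tagged (imidazole-eluted) or untagged (released from CPD fusion with 100 µM InsP6), expressed in E. coli BL21(DE3) for 3 hr at 30°C after 0.1 mM IPTG induction. Enzyme pretreated with test compound or 10 mM N-ethylmaleimide; for the 0–200 µM series, PfSENP1 was 100 nM. PfSUMO-pro then added; reactions run on SDS-PAGE with Coomassie-type staining. No-enzyme substrate lane served as control.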

[2] = tested on: PfSENP activity in parasite lysates; assay: PfSUMO-pro processing assay in parasite lysates; assay type: biochemical, Plasmodium falciparum; conditions: mixed stage lysates; VEA-260 0–200 µM; NEM 10 mM; hSUMO-VS 10 µM
How it was run: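 Soluble mixed-stage parasite lysate was pretreated with test compound, NEM or hSUMO-VS, then given PfSUMO-pro substrate. For the library screen, 10 µg lysate was preincubated 30 min at room temperature with 100 µM (final) test compound from a DMSO stock. PfSUMO-pro was then added at 10 µM final for 1 h at 37°C. Reactions were quenched with SDS loading dye, resolved by SDS-PAGE and stained with Gelcode Blue. Controls were DMSO-treated lysate and substrate without lysate.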

PfSENP1 [3] = biological target: T1, PfSENP1; assay: SENP fluorogenic substrate; assay type: biochemical; conditions: read-out: IC50 PfSENP1; substrate QTGG-AFC
falcipains 1/2/3 = assay: Competition for labeling with activity-based probes; assay type: biochemical, Plasmodium falciparum; conditions: mixed-stage lysates; VEA-260 0–250 µM
How it was run: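 Mixed-stage P. falciparum total lysates were pretreated with test compound (0–250 µM), or with unlabelled DCG-04 (100 µM) as a competition control, then labelled with 125I-DCG-04. Proteins were resolved by SDS-PAGE, and residual probe labelling was read by autoradiography.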

hSENP8 (deNEDDylase) = biological target: T2, hSENP8 (deNEDDylase) (Homo sapiens, UniProt Q96LD8); assay: fluorogenic substrate; assay type: biochemical; conditions: read-out: IC50 hSENP8 (deNEDDylase); substrate LRGG-AFC
T2 sequence (Q96LD8 1-212): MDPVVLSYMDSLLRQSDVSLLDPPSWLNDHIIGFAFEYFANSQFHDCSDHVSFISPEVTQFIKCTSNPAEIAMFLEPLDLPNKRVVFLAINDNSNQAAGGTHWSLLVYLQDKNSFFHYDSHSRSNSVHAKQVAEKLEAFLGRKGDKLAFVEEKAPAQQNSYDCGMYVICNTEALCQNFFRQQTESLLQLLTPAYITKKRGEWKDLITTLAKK

hSENP6 = biological target: T3, hSENP6 (Homo sapiens, UniProt Q9GZR1); assay: SENP fluorogenic substrate; assay type: biochemical; conditions: read-out: IC50 hSENP6; substrate LRGG-AFC
T3 sequence (Q9GZR1 1-1112): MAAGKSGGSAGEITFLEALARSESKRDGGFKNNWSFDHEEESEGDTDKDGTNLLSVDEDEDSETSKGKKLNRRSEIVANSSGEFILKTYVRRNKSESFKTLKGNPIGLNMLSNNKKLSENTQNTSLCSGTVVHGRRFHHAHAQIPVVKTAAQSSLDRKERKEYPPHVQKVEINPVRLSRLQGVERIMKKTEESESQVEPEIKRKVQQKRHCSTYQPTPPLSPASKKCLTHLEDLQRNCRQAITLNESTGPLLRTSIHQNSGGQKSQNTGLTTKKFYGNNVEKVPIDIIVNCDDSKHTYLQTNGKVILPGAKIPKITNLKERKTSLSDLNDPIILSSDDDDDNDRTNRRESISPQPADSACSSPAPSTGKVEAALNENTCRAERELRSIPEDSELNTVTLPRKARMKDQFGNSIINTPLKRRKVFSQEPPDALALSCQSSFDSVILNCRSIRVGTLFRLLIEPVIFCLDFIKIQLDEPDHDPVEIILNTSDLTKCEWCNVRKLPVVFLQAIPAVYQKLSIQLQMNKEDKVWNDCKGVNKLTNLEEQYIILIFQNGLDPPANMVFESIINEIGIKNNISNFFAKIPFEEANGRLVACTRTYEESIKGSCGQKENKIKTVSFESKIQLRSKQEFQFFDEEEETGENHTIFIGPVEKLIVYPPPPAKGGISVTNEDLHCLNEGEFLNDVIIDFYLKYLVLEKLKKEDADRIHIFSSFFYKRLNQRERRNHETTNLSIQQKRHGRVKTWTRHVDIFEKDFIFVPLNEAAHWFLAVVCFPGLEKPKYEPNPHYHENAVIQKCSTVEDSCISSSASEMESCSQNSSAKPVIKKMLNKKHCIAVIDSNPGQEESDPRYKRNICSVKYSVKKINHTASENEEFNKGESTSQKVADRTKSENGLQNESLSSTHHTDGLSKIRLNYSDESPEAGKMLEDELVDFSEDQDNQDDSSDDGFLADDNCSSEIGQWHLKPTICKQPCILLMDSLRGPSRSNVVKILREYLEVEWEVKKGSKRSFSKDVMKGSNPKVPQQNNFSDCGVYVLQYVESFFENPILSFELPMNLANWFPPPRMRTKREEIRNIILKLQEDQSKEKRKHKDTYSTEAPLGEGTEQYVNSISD

hSENP1 = biological target: T4, hSENP1 (Homo sapiens, UniProt Q9P0U3); assay: SENP fluorogenic substrate; assay type: biochemical; conditions: read-out: IC50 hSENP1; substrate QTGG-AFC
T4 sequence (Q9P0U3 419-644 limits assumed): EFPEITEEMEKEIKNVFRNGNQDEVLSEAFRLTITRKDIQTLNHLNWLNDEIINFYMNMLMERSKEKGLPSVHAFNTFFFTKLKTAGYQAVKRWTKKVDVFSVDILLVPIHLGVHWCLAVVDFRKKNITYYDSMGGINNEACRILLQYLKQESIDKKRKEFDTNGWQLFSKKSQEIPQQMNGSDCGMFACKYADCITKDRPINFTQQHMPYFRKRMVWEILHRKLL

hSENP2 = biological target: T5, hSENP2 (Homo sapiens, UniProt Q9HC62); assay: SENP fluorogenic substrate; assay type: biochemical; conditions: read-out: IC50 hSENP2; substrate QTGG-AFC
T5 sequence (Q9HC62 1-589): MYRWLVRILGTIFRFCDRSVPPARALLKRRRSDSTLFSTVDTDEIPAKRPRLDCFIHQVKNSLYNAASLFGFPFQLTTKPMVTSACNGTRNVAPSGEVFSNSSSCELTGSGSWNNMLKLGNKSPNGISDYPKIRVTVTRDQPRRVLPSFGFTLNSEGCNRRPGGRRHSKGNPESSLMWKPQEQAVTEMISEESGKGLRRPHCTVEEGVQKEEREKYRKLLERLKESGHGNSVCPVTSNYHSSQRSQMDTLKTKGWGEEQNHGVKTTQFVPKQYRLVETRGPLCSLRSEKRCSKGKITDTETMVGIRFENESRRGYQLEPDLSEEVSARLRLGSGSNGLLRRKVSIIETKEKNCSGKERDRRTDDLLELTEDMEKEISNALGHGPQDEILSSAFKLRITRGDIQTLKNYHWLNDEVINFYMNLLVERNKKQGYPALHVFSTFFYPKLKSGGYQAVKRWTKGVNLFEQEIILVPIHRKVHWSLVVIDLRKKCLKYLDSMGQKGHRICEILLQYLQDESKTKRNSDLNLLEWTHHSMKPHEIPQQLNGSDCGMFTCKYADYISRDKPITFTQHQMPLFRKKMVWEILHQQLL

UCH-L3 = biological target: T6, UCH-L3 (Homo sapiens, UniProt P15374); assay: DUB fluorogenic substrate; assay type: biochemical; conditions: read-out: IC50 UCH-L3; substrate LRGG-AFC
T6 sequence (P15374 1-230): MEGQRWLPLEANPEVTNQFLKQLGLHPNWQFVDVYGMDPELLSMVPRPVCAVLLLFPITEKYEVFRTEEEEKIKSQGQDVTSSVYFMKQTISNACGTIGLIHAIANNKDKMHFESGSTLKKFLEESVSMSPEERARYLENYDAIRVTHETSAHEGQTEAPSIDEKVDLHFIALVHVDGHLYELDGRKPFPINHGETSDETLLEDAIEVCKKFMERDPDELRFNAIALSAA

PfSENP1 [4] = biological target: T1, PfSENP1; assay: Reversibility of PfSENP1 inhibition; assay type: biochemical; conditions: 200 µM inhibitor, 2 hr 37°C, then dilution and Ni-NTA enrichment
How it was run: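 PfSENP1 (200 nM) exposed to test compound (200 µM), N-ethylmaleimide (10 mM) or DMSO for 2 hr at 37°C. Input sample taken. Treated enzyme then diluted, recaptured on Ni2+-NTA and eluted with 300 mM imidazole. Input and eluate each added to PfSUMO-pro; cleavage resolved by SDS-PAGE with protein stain.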

pIC50 (hSENP6)	pIC50 (UCH-L3)	reversibility of PfSENP1 inhibition (PfSENP1 [4])	Structure (SMILES)	inhibition of PfSUMO-pro cleavage by recombinant PfSENP1 (PfSENP1 [1])	inhibition of PfSENP activity in parasite lysates [2]	pIC50 (PfSENP1 [3])	inhibition of falcipains (residual probe labeling) (falcipains 1/2/3)	pIC50 (hSENP8 (deNEDDylase))	pIC50 (hSENP1)	pIC50 (hSENP2)
–	–	–	CCN1C(=O)C=CC1=O [NEM, N-ethylmaleimide, reference compound]	cleavage was inhibited	processing activity could be blocked	–	–	–	–	–
< 4.00	~4.00	irreversible inhibitor	O=C(O)c1cccc(C(=O)NCc2ccc(C(=O)NNC(=O)[C@H]3O[C@@H]3C(=O)N(Cc3cccc4ccccc34)Cc3cccc4ccccc34)cc2)c1 [VEA-260]	as potent as the original JCP-666	as potent as the original JCP-666	4.79	did not inhibit any of the falcipains	5.04	5.15	5.43
